Sampled rows, rich in hits. Any-hit rate of the full collection: about 5.8%.
IDH1 mut inh: inhibitors of IDH1 R132H reductase, primary screen, biochemical, plate reader, single point; AID 624101, 2012; actives 0.18% (n = 70,000); inhibition, % at 10 µM; Isocitrate dehydrogenase [NADP] cytoplasmic (Homo sapiens), O75874; diaphorase/resazurin fluorescence, 60 min; in the data active = inhibition above about 34%
GASC1 inh: inhibitors of GASC-1 (KDM4C) histone demethylase, primary screen, biochemical, single concentration HTS; inhibition, % at 12.5 µM; actives 0.15% (n = 96,000); Lysine-specific demethylase 4C (Homo sapiens), Q9H3R0; AID 720574, 2013; GST-KDM4C 2-372, H3K9me3 peptide, LANCE TR-FRET;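 active = mean replicate inhibition above about 25%, with at least 55% of replicates also reaching it, limit read from the data, passing the limit was not always enough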
Target sequence (Q9H3R0 2-372 limits assumed): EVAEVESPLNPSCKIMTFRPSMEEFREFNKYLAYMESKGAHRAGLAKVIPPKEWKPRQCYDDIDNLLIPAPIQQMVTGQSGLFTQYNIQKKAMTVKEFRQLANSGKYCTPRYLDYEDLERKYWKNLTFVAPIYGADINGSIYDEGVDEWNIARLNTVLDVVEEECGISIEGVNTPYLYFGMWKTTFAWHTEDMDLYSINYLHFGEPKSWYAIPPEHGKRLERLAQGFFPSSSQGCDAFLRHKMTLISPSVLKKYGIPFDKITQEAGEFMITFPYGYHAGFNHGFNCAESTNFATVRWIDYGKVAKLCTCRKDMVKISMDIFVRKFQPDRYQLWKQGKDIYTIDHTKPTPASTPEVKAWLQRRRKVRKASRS
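Test system: N-terminal GST-fused human GASC-1 (KDM4C) fragment, residues 2-372; quantity: GASC-1 enzyme at 10 nM final in reaction; dosing: single dose; schedule: 30 min demethylation and 1 h detection at room temperature; signal: LANCE TR-FRET, excitation 340 nm, emissions 618 and 671 nm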
Pf Dd2 inh: P. falciparum Dd2 growth inhibitors, primary screen, SYBR Green fluorescence, single dose replicates | 72 h; stronger effect = lower value | activity change, % at 10 µM | actives 2.3% (n = 94,000); in the data active = activity change below about -80%
Tcruzi prolif: T. cruzi intracellular proliferation inhibitors, primary screen, cell-based, beta-gal Tulahuen parasites, NIH3T3 host, luminescence; T. cruzi beta-gal in NIH3T3, GalScreen luminescence, 90 h; inhibition, % at 8.34 µM; actives 5.9% (n = 77,000);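 active = mean inhibition above about 93%, with at least 55% of replicates each passing it, limit read from the data, passing the limit was not always enough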
Numbers stand for hits; . = inactive; ? = inconclusive; / = no result shown; ! = not active in a repeat.

SMILES	IDH1 mut inh	GASC1 inh	Pf Dd2 inh	Tcruzi prolif
C[C@@H]1CN([C@@H](C)CO)C(=O)c2cc(NS(=O)(=O)c3cccs3)ccc2O[C@@H](C)CCCCO[C@@H]1CN(C)S(=O)(=O)c1ccc(F)cc1	/	.	-83	.
CCn1cc(C(C)NC(=S)Nc2ccc(OC)cc2OC)c(C)n1 (centres undefined)	.	/	/	/
COc1ccc(S(=O)(=O)N(C)C[C@H]2OCCCC[C@H](C)Oc3ccc(NC(=O)c4ccccc4)cc3C(=O)N([C@@H](C)CO)C[C@H]2C)cc1	.	.	-85	.
COc1ccc(S(=O)(=O)N(C)C[C@H]2Oc3cc(C#CC4CCCCC4)ccc3S(=O)(=O)N([C@H](C)CO)C[C@H]2C)cc1	.	.	.	.
O=C(CCCCCC(=O)Nc1ccccc1O)N/N=C/c1ccc(Br)s1	.	/	/	/
C[C@@H]1CN([C@@H](C)CO)C(=O)c2cc(NC(=O)Nc3ccc4c(c3)OCO4)ccc2O[C@@H]1CN(C)Cc1ccncc1	.	.	.	.
Cc1ccccc1S(=O)(=O)N1CCCCN2[C@H](CO)[C@H](c3ccc(-c4cccc(F)c4)cc3)[C@H]2C1	/	.	.	.
C[C@@H]1CN([C@H](C)CO)C(=O)c2cccc(NC(=O)Nc3ccc(F)cc3)c2O[C@H]1CN(C)Cc1ccc(C(=O)Nc2ccccc2N)cc1	/	.	.	/
N#Cc1ccc(-c2ccc(C3[C@@H]4CN(C(=O)C5CCCCC5)C[C@H]3N4)cc2)cc1 (some centres undefined)	/	.	-88!	/
COc1ccc(S(=O)(=O)N(C)C[C@H]2OCCCC[C@H](C)Oc3ccc(NC(=O)NC4CCCCC4)cc3C(=O)N([C@H](C)CO)C[C@H]2C)cc1	.	.	-86	.
C[C@H](CO)N1C[C@H](C)[C@@H](CN(C)Cc2ccccc2)Oc2ncc(C#CCc3ccccc3)cc2C1=O	/	.	.	/
C[C@H](CO)N1C[C@H](C)[C@H](CN(C)S(C)(=O)=O)Oc2cc(C3=CCCCC3)ccc2S1(=O)=O	/	.	.	.
CO[C@H]1CN(C)C(=O)c2cc(NC(C)=O)ccc2OC[C@@H](C)N(C(=O)CC2CC2)C[C@H]1C	85	38	.	.
C[C@@H]1CN([C@@H](C)CO)C(=O)c2cccc(NC(=O)CCCCCC(=O)Nc3ccccc3N)c2O[C@@H]1CN(C)C(=O)Nc1ccc(F)cc1	/	.	-86.4	/
C[C@H]1CN([C@@H](C)CO)S(=O)(=O)c2ccc(/C=C/c3ccccc3)cc2O[C@H]1CN(C)C(=O)c1ccccc1	.	.	?	125
COc1ccc(NC(=O)N2CCCCN3[C@H](CO)[C@H](c4ccc(-c5ccccc5F)cc4)[C@@H]3C2)cc1	/	.	-85	.
C[C@@H]1CN([C@H](C)CO)C(=O)c2cccc(NC(=O)CCCCCC(=O)Nc3ccccc3N)c2O[C@@H]1CN(C)S(=O)(=O)c1ccc(Cl)cc1	.	.	-88	.
C[C@@H]1CCCCO[C@H](CN(C)C(=O)CCCN(C)C)[C@H](C)CN([C@H](C)CO)C(=O)c2cc(NC(=O)Nc3cccc4ccccc34)ccc2O1	/	.	-85.7	.
COc1ccc2c3c([nH]c2c1)[C@H](CO)N(Cc1nccs1)CC31CN(Cc2cccnc2)C1	/	.	-88	/
Cc1ccc(S(=O)(=O)N(C)C[C@H]2Oc3c(NC(=O)CCCCCC(=O)Nc4ccccc4N)cccc3C(=O)N([C@H](C)CO)C[C@H]2C)cc1	.	.	-90	/
COc1ccc2c3c([nH]c2c1)[C@H](CO)N(C(=O)C1CCCCC1)CC31CCN(Cc2nccs2)CC1	/	.	-88	/
CC(C)NC(=O)Nc1ccc2c(c1)C(=O)N(C)[C@H]1CC[C@H](CC(=O)Nc3ccccc3)O[C@H]1CO2	/	.	-98	.
C[C@@H]1CCCCO[C@@H](CN(C)S(=O)(=O)c2ccccc2)[C@H](C)CN([C@H](C)CO)C(=O)c2cc(NC(=O)Nc3ccccc3)ccc2O1	.	.	.	.
Cc1ccccc1NC(=O)CSc1nc(-c2ccc(Cl)cc2)cc(C(F)(F)F)n1	.	/	/	/
CC1CC(=O)c2cc(O)c(O)cc2C1 (centres undefined)	.	/	/	/
SMILES	IDH1 mut inh	GASC1 inh	Pf Dd2 inh	Tcruzi prolif
CO[C@H]1CN(C)C(=O)c2cc(NS(C)(=O)=O)ccc2OC[C@H](C)N(C(=O)CC2CC2)C[C@H]1C	45	.	.	.
COc1ccc(-c2cc(C(F)(F)F)nc(SCC(=O)Nc3ccc4c(c3)CCC4)n2)cc1OC	.	/	/	/
Cc1cc(C)c(C)c(Cn2c(CCCO)nc3ccccc32)c1C	.	/	/	/
C[C@@H]1CN([C@@H](C)CO)C(=O)c2cc(NC(=O)Cc3ccccc3)ccc2O[C@@H](C)CCCCO[C@@H]1CN(C)S(=O)(=O)c1ccc(F)cc1	.	.	-86.7	.
CCCN1C[C@H](C)[C@@H](OC)CN(C)C(=O)c2cc(NC(=O)Nc3cccc(F)c3)ccc2OC[C@H]1C	/	.	-82	.
COc1ccc2c3c([nH]c2c1)[C@@H](CO)N(C(=O)Nc1ccc(F)cc1)CC31CCN(Cc2cc(-c3ccccc3)on2)CC1	/	.	-82.7	/
O=C(CN(C1CCCCC1)S(=O)(=O)c1ccc(Cl)cc1)Nc1ccccc1F	.	/	/	/
C[C@@H]1CN([C@H](C)CO)C(=O)c2cccc(NC(=O)CCCCCC(=O)Nc3ccccc3N)c2O[C@@H]1CN(C)S(=O)(=O)c1cccs1	/	.	-84	/
COc1ccc(OC)c(NC(=O)COc2cc(C)c(Br)c(C)c2)c1	.	/	/	/
O=C(O)C[C@@H]1C[C@@H]2c3cc(NS(=O)(=O)c4ccccc4)ccc3O[C@@H]2[C@H](CO)O1	/	.	-93.5	/
CC(C)(O)CCC(=O)C(C)(O)C1C(O)CC2(C)C3CC=C4C(CC(O)C(OC5OC(CO)C(O)C(O)C5O)C4(C)C)C3(C)C(=O)CC12C (centres undefined)	.	/	/	/
CCCN(C)C[C@@H]1Oc2cc(C#CC3CCCCC3)ccc2S(=O)(=O)N([C@H](C)CO)C[C@H]1C	.	.	.	.
Cc1ccc(S(=O)(=O)Nc2ccc3c(c2)C(=O)N([C@@H](C)CO)C[C@@H](C)[C@H](CN(C)S(=O)(=O)c2ccccc2)OCCCC[C@H](C)O3)cc1	/	.	.	.
Cc1ccc([N+](=O)[O-])cc1NC(=O)CN(C)S(=O)(=O)c1cc(Cl)ccc1Cl	.	/	/	/
CCOC(=O)c1sc(NC(=O)c2cc(-c3ccccc3)on2)c(C(=O)OCC)c1C	.	/	/	/
COc1ccc(S(=O)(=O)N(C)C[C@@H]2OCCCC[C@H](C)Oc3ccc(NC(=O)c4ccccc4)cc3C(=O)N([C@@H](C)CO)C[C@H]2C)cc1	.	.	-84	.
COc1ccc2c3c([nH]c2c1)[C@H](CO)N(Cc1ccc(Cl)cc1)CC31CCN(Cc2nccs2)CC1	/	.	-93	/
COc1ccc(-c2nnc3c4ccccc4c(C)nn23)cc1S(=O)(=O)NC(C)c1ccccc1 (centres undefined)	.	/	/	/
Cc1sc2ncnc(SCC(=O)c3cc(Cl)sc3Cl)c2c1C	.	/	/	/
C[C@@H]1CN([C@H](C)CO)C(=O)c2cc(-c3cccnc3)cnc2O[C@@H]1CN(C)Cc1ccc(Oc2ccccc2)cc1	.	.	.	.
Cc1cccc(CN2CCC(CNC(=O)c3cc4cc5ccc(C)cc5nc4o3)CC2)c1	.	/	/	/

Screening results: PubChem BioAssay, Broad Institute
